Reference: ChEMBL document CHEMBL1124386, “Selective thyromimetics. Cardiac-sparing thyroid hormone analogues containing 3'-arylmethyl substituents” (J Med Chem, 1989)
In brackets after ≈: the same amount, converted by molar mass. One block for each compound: values may come before it. Activity calls are given as the source filed them. The rule behind the calls is not given here.

How the values were obtained:
Rattus norvegicus [1] = assay: Percent increase in oxygen consumption after seven daily oral doses of 5 mg/kg in euthyroid rats
[2] = target: T1, Thyroid hormone receptor beta (Rattus norvegicus) (UniProt P18113); assay: In vivo binding affinity to the receptor was determined in nuclei of heart 1 h after intravenous administration relative to 3,5,3' triiodothyronine receptor
T1 sequence (whole entry): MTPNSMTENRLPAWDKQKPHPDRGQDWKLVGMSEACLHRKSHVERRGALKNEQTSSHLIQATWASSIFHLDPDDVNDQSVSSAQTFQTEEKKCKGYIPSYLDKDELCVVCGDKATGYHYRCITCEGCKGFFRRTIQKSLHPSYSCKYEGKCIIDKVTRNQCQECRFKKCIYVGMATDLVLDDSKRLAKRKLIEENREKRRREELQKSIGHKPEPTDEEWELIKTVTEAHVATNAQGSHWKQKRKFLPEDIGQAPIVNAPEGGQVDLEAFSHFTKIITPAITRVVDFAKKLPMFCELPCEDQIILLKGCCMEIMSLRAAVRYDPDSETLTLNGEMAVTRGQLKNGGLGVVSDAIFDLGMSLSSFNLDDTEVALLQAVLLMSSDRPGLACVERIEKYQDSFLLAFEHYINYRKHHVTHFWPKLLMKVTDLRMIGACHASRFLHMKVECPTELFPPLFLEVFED

[3] = Binding affinity to the thyroid hormone receptor was determined in vitro in isolated nuclei of rat liver relative to 3,5,3' triiodothyronine; type: tissue-based
Rattus norvegicus [4] = assay: Potency for induction of GPDH (mitochondrial cytochrome C3-phosphoglycerate oxidoreductase) was measured relative to T3 in heart; I=inactive after 2 daily doses of 50 mg/kg; type: functional, organism-based; set-up: dose 50 mg/kg
[5] = target: T1, Thyroid hormone receptor beta (Rattus norvegicus); assay: Binding affinity to the receptor was determined in isolated nuclei of liver in vitro relative to 3,5,3' triiodothyronine receptor
Rattus norvegicus [6] = assay: Potency for induction of GPDH (mitochondrial cytochrome C3-phosphoglycerate oxidoreductase) was measured 48 hours after single intramuscular injection relative to T3 in liver; type: functional
Rattus norvegicus [7] = assay: Potency for induction of GPDH (mitochondrial cytochrome C3-phosphoglycerate oxidoreductase) was measured 48 hr after single im injection relative to T3 in heart; I=inactive after 2 daily doses of 50 mg/kg; type: functional, organism-based; set-up: dose 50 mg/kg
Rattus norvegicus [8] = assay: Percent increase in oxygen consumption after seven daily doses of test compound given intramuscularly, with the concentration of compound at 10 mg/kg; type: functional; details: route intramuscular
Outline: (§1)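 Euthyroid rats given seven daily doses, intramuscular or oral, by line; whole-body oxygen consumption measured as percent increase in metabolic rate.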

Rattus norvegicus [9] = assay: Percent increase in oxygen consumption after seven daily doses of test compound given perorally, with value in braces indicating the concentration of compound at 5 mg/kg; type: functional; details: route oral
Outline: as §1

[10] = target: T1, Thyroid hormone receptor beta (Rattus norvegicus); assay: Binding affinity to the receptor was determined in vitro in isolated nuclei of rat liver relative to T3; type: tissue-based
[11] = target: T1, Thyroid hormone receptor beta (Rattus norvegicus); assay: In vitro binding affinity to the receptor was determined in isolated nuclei of heart relative to T3; type: functional
[12] = target: T1, Thyroid hormone receptor beta (Rattus norvegicus); assay: Binding affinity to the receptor was determined in nuclei of heart in vivo 1 hour after intravenous administration relative to 3,5,3' triiodothyronine receptor
Rattus norvegicus [13] = assay: Percent increase in oxygen consumption after seven daily doses in mg/kg increase of test compound given perorally; I=inactive after 2 daily doses of 50 mg/kg; type: functional, organism-based; set-up: dose 50 mg/kg
Outline: as §1

[14] = target: T1, Thyroid hormone receptor beta (Rattus norvegicus); assay: Binding affinity to the receptor was determined in nuclei of liver In vivo 1 hour after intravenous administration relative to T3; type: organism-based
[15] = Aqueous solubility at 37 degree Celsius at pH 7.38; type: physicochemical
Outline: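 Solubility in aqueous medium at 37 °C, pH 7.38; given in units of ×10^5 mol/L.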

[16] = target: T1, Thyroid hormone receptor beta (Rattus norvegicus); assay: Binding affinity to the receptor was determined in isolated nuclei of heart(In vitro) relative to T3
Rattus norvegicus [17] = assay: Percent increase in oxygen consumption in dose-mg/Kgfter seven daily doses of test compound given intramuscularly, at a conc of 3.3 mg/kg; type: functional; details: route intramuscular
Outline: as §1

[18] = Partition coefficient at 25 degree Celsius in octanol/aqueous buffer at pH 6.02; type: physicochemical
[19] = Selectivity, ratio between relative ID50 in liver and heart
Outline: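 Liver/heart selectivity in rats, calculated as (relative ID50)liver divided by (relative ID50)heart, from in vivo nuclear binding 1 h after intravenous dosing.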

Rattus norvegicus [20] = assay: In vivo binding affinity for 3,5,3' triiodothyronine receptor of liver nuclei 1 hour after intravenous administration; type: organism-based
Rattus norvegicus [21] = assay: Percent increase in oxygen consumption after seven daily doses of test compound given intramuscularly, ata conc of 3.3 mg/kg; type: functional; details: route intramuscular
Outline: as §1

[22] = test system: Thyroid hormone receptor (Rattus norvegicus); assay: Binding affinity to thyroid hormone receptor, relative to 3,5,3' triiodothyronine receptor, in isolated nuclei of heart
Rattus norvegicus [23] = assay: In vivo binding affinity for 3,5,3'' triiodothyronine receptor of heart nuclei 1 hr after intravenous administration; type: organism-based
[24] = partition coefficient at 25 degree Celsius in octanol/aqueous buffer at pH 6.02; type: physicochemical
Rattus norvegicus [25] = assay: Percent increase in oxygen consumption after seven daily doses of test compound given perorally, with concentration of compound at 5 mg/kg; type: functional; details: route oral
Outline: as §1

Rattus norvegicus [26] = assay: Potency for induction of GPDH (mitochondrial cytochrome C3-phosphoglycerate oxidoreductase) was measured 48 hours after single intramuscular injection relative to […] in liver; type: functional
Rattus norvegicus [27] = assay: Percent increase in oxygen consumption after seven daily doses of test compound given perorally, with concentration of compound at 0.04 mg/kg; type: functional; details: route oral
Outline: as §1

Rattus norvegicus [28] = assay: Potency for induction of GPDH (mitochondrial cytochrome C 3-phosphoglycerate oxidoreductase) was measured 48 hr after single im injection relative to T3 in heart; LM=low maximal response after 2 daily doses of 50 mg/kg; type: functional, organism-based; set-up: dose 50 mg/kg; details: filed as partial agonist
Rattus norvegicus [29] = assay: Potency for induction of GPDH (mitochondrial cytochrome C3-phosphoglycerate oxidoreductase) was measured 48 hours after single intramuscular injection relative to T3 in heart; type: functional
Rattus norvegicus [30] = assay: Percent increase in oxygen consumption after seven daily doses of test compound given intramuscularly, with the concentration of compound at 0.1 mg/kg; type: functional; details: route intramuscular
Outline: as §1

Rattus norvegicus [31] = assay: Percent increase in oxygen consumption after seven daily doses of test compound given perorally, with concentration of compound at 0.1 mg/kg; type: functional; details: route oral
Outline: as §1

Rattus norvegicus [32] = assay: Percent increase in oxygen consumption after seven daily doses of test compound given intramuscularly, with concentration of compound at 20 mg/kg; type: functional; details: route intramuscular
Outline: as §1

Rattus norvegicus [33] = assay: Percent increase in oxygen consumption after seven daily doses of test compound given perorally, with concentration of compound; I=inactive after 2 daily doses of 5o mg/kg; type: functional, organism-based
Outline: as §1

Rattus norvegicus [34] = assay: Percent increase in oxygen consumption after seven daily doses of test compound given perorally; I=inactive after 2 daily doses of 50 mg/kg; type: functional, organism-based; set-up: dose 50 mg/kg
Outline: as §1

Rattus norvegicus [35] = assay: Percent increase in oxygen consumption after seven daily doses of test compound given intramuscularly, at a conc of 3.3 mg/kg; type: functional; details: route intramuscular
Outline: as §1

Rattus norvegicus [36] = assay: Percent increase in oxygen consumption after seven daily doses of test compound given perorally, with concentration of compound at 5.3 mg/kg; type: functional; details: route oral
Outline: as §1

Relative ID50 [2]: 0.26
Relative IC50 [3]: 21.7
Relative IC50 [5]: 21.7
Structure (SMILES): O=C(O)CCCc1cc(Br)c(Oc2ccc(O)c(Cc3ccc(O)nc3)c2)c(Br)c1
Increase (Rattus norvegicus [1]): 19%
Relative ED50 (Rattus norvegicus [4]): inactive
Relative ED50 (Rattus norvegicus [6]): 0.69

Relative IC50 [10]: 0.083
Relative IC50 [11]: 0.14
Structure (SMILES): Cc1cc(CC(N)C(=O)O)cc(C)c1Oc1ccc(O)c(Cc2ccc(O)nc2)c1 (centres undefined)
Relative ED50 (Rattus norvegicus [7]): inactive
Increase (Rattus norvegicus [8]): 28%
Increase (Rattus norvegicus [9]): 18%
Relative ED50 (Rattus norvegicus [6]): 1.1

Relative ID50 [12]: 0.2
Relative ID50 [14]: 10
solubility [15]: 10 µM (≈ 6.32 µg/mL)
Relative IC50 [16]: 2.7
Relative IC50 [3]: 2.3
logD [18]: 1.01
Ratio [19]: 50
Structure (SMILES): N[C@@H](Cc1cc(I)c(Oc2ccc(O)c(Cc3ccc(O)nc3)c2)c(I)c1)C(=O)O
Increase (Rattus norvegicus [13]): inactive
Relative ED50 (Rattus norvegicus [7]): inactive
Increase (Rattus norvegicus [17]): 19%
Relative ED50 (Rattus norvegicus [6]): 1.7

solubility [15]: 33 µM (≈ 17.8 µg/mL)
Relative IC50 [3]: 2
Relative IC50 [22]: 1.8
logD [24]: 0.7
Structure (SMILES): N[C@@H](Cc1cc(Br)c(Oc2ccc(O)c(Cc3ccc(O)nc3)c2)c(Br)c1)C(=O)O
Relative ID50 (Rattus norvegicus [20]): 23
Increase (Rattus norvegicus [21]): 32%
Relative ED50 (Rattus norvegicus [7]): inactive
Relative ID50 (Rattus norvegicus [23]): 0.3
Relative ED50 (Rattus norvegicus [6]): 6.9
Increase (Rattus norvegicus [25]): 31%

Relative IC50 [3]: 0.48
Relative IC50 [22]: 0.8
Structure (SMILES): N[C@@H](Cc1cc(Cl)c(Oc2ccc(O)c(Cc3ccc(O)nn3)c2)c(Cl)c1)C(=O)O
Relative ED50 (Rattus norvegicus [26]): 25
Increase (Rattus norvegicus [27]): 15%
Relative ED50 (Rattus norvegicus [28]): Partial agonist

Relative IC50 [3]: 0.9
Structure (SMILES): N[C@@H](Cc1cc(Br)c(Oc2ccc(O)c(Cc3ccc(O)nn3)c2)c(Br)c1)C(=O)O
Relative ED50 (Rattus norvegicus [29]): <0.1
Increase (Rattus norvegicus [30]): 20%
Relative ED50 (Rattus norvegicus [6]): 18
Increase (Rattus norvegicus [31]): 20%

Relative IC50 [3]: 3
Structure (SMILES): O=C(O)Cc1cc(Br)c(Oc2ccc(O)c(Cc3ccc(O)nc3)c2)c(Br)c1
Relative ED50 (Rattus norvegicus [7]): inactive
Increase (Rattus norvegicus [32]): 21%
% increase O2 consumption (Rattus norvegicus [33]): inactive
Relative ED50 (Rattus norvegicus [6]): 2

Relative IC50 [3]: 14.8
Relative IC50 [22]: 19.4
Structure (SMILES): N[C@@H](Cc1cc(I)c(Sc2ccc(O)c(Cc3ccc(O)nc3)c2)c(I)c1)C(=O)O
% increase O2 consumption (Rattus norvegicus [34]): inactive
Relative ED50 (Rattus norvegicus [7]): inactive
Increase (Rattus norvegicus [35]): 26%
Relative ED50 (Rattus norvegicus [6]): 16.6

Relative IC50 [3]: 9.8
Relative IC50 [22]: 10.2
Structure (SMILES): N[C@@H](Cc1cc(Br)c(Sc2ccc(O)c(Cc3ccc(O)nc3)c2)c(Br)c1)C(=O)O
Relative ED50 (Rattus norvegicus [26]): 14.5
Increase (Rattus norvegicus [36]): 16%
Relative ED50 (Rattus norvegicus [28]): Partial agonist
